In ChEMBL document CHEMBL4118021, “Studies of TAK1-centered polypharmacology with novel covalent TAK1 inhibitors” (Bioorg Med Chem, 2017) one finds Activity and inhibition data, which are given here for three molecules.

Assay [1] deals with T1, Mitogen-activated protein kinase kinase kinase 7 (Homo sapiens) (UniProt O43318).
T1 sequence (whole entry): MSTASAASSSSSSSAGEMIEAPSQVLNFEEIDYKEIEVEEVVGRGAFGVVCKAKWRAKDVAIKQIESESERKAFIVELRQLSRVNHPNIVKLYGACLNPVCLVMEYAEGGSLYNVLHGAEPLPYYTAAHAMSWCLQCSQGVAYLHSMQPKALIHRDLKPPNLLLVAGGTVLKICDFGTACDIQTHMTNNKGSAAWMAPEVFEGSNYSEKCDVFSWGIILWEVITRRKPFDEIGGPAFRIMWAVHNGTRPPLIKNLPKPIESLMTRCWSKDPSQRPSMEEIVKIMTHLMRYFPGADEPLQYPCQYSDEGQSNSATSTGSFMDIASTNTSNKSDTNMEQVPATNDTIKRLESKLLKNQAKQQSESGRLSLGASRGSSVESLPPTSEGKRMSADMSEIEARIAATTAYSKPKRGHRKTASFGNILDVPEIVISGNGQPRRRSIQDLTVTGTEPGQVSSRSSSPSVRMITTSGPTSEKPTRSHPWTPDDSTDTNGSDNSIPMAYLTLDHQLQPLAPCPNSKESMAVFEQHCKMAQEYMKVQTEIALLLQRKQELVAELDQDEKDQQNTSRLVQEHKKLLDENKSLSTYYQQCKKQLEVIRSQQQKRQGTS
In words: Binding affinity to MAP3K7 in human NCI-H23 cells at 1 uM by mass spectrometry based pull down assay. The class given is cell-based.

Assay [2] deals with Inosine-5'-monophosphate dehydrogenase 1 (Homo sapiens) (UniProt P20839). In words: Binding affinity to IMPDH1 in human NCI-H23 cells at 1 uM by mass spectrometry based pull down assay. The class given is cell-based.
For assay [3], the target named is ADP-ribosylation factor 5 (Homo sapiens) (UniProt P84085). In words: Binding affinity to ARF5 in human NCI-H358 cells at 1 uM by mass spectrometry based pull down assay. The class given is cell-based.
For assay [4], the target named is Quinone oxidoreductase (Homo sapiens) (UniProt Q08257). Kind of assay: Binding affinity to CRYZ in human NCI-H358 cells at 1 uM by mass spectrometry based pull down assay. It counts as cell-based.
Assay [5] concerns the target Bridging integrator 3 (Homo sapiens) (UniProt Q9NQY0). Kind of assay: Binding affinity to BIN3 in human NCI-H23 cells at 1 uM by mass spectrometry based pull down assay. It counts as cell-based.
Assay [6] concerns the target 5'-nucleotidase domain-containing protein 1 (Homo sapiens) (UniProt Q5TFE4). In words: Binding affinity to NT5DC1 in human NCI-H358 cells at 1 uM by mass spectrometry based pull down assay. It counts as cell-based.
Assay [7] has as its target Vasodilator-stimulated phosphoprotein (Homo sapiens) (UniProt P50552). Kind of assay: Binding affinity to VASP in human NCI-H23 cells at 1 uM by mass spectrometry based pull down assay. The class given is cell-based.
The target in assay [8] is Proteasome subunit beta type-6 (Homo sapiens) (UniProt P28072). Kind of assay: Binding affinity to PSMB6 in human NCI-H23 cells at 1 uM by mass spectrometry based pull down assay. The class given is cell-based.
The target in assay [9] is Methylosome protein WDR77 (Homo sapiens) (UniProt Q9BQA1). In words: Binding affinity to WDR77 in human NCI-H23 cells at 1 uM by mass spectrometry based pull down assay. It counts as cell-based.
Assay [10] concerns the target Small ribosomal subunit protein uS2 (Homo sapiens) (UniProt P08865). In words: Binding affinity to RPSA in human NCI-H23 cells at 1 uM by mass spectrometry based pull down assay. The class given is cell-based.
The target of assay [11] is DNA mismatch repair protein Msh2 (Homo sapiens) (UniProt P43246). In words: Binding affinity to MSH2 in human NCI-H358 cells at 1 uM by mass spectrometry based pull down assay. It counts as cell-based.
In assay [12] the target is ATP-citrate synthase (Homo sapiens) (UniProt P53396). Kind of assay: Binding affinity to ACLY in human NCI-H23 cells at 1 uM by mass spectrometry based pull down assay. It counts as cell-based. In outline: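 NCI-H23 or NCI-H358 cells were grown and lysed. Lysates were incubated overnight at 4 °C with 1 μM biotinylated covalent probe or DMSO, then pulled down on streptavidin beads. Proteins were run on polyacrylamide gels and stained with Coomassie. Bands were excised, digested and identified by mass spectrometry.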

Assay [13] concerns the target Mitogen-activated protein kinase kinase kinase 20 (Homo sapiens) (UniProt Q9NYL2). Kind of assay: Binding affinity to ZAK in human NCI-H358 cells at 1 uM by mass spectrometry based pull down assay. It counts as cell-based.
In assay [14] the target is Glutamate--cysteine ligase regulatory subunit (Homo sapiens) (UniProt P48507). Kind of assay: Binding affinity to GCLM in human NCI-H23 cells at 1 uM by mass spectrometry based pull down assay. It counts as cell-based.
The target of assay [15] is YTH domain-containing family protein 2 (Homo sapiens) (UniProt Q9Y5A9). In words: Binding affinity to YTHDF2 in human NCI-H358 cells at 1 uM by mass spectrometry based pull down assay. The class given is cell-based.
Assay [16] deals with Protein transport protein Sec16A (Homo sapiens) (UniProt O15027). In words: Binding affinity to SEC16A in human NCI-H23 cells at 1 uM by mass spectrometry based pull down assay. It counts as cell-based.
Assay [17] deals with T2, Dual specificity mitogen-activated protein kinase kinase 5 (Homo sapiens) (UniProt Q13163).
T2 sequence (whole entry): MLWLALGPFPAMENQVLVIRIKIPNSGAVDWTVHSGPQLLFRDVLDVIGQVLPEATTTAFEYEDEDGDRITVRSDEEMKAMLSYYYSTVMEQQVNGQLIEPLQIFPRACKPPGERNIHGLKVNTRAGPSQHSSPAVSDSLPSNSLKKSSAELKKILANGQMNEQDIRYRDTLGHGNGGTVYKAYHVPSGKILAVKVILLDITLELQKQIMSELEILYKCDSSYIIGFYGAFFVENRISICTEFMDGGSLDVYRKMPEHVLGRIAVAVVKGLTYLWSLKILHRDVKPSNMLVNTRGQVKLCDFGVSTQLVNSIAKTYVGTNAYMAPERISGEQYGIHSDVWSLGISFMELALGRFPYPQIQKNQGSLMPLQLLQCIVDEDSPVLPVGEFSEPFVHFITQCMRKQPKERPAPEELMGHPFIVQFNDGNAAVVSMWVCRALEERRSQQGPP
Kind of assay: Binding affinity to MAP2K5 in human NCI-H358 cells at 1 uM by mass spectrometry based pull down assay. It counts as cell-based.

The target in assay [18] is Y-box-binding protein 3 (Homo sapiens) (UniProt P16989). In words: Binding affinity to YBX3 in human NCI-H23 cells at 1 uM by mass spectrometry based pull down assay. The class given is cell-based.
In assay [19] the target is MAP/microtubule affinity-regulating kinase 3 (Homo sapiens) (UniProt P27448). In words: Inhibition of MARK3 in human SKCO1 cells at 1 uM after 4 hrs using biotin labeled EVAIKIIDKTQLNPTSLQK probe by mass-spectrometric analysis relative to control. The class given is cell-based.
In assay [20] the target is Serine/threonine-protein kinase 36 (Homo sapiens) (UniProt Q9NRP7). Kind of assay: Inhibition of human STK36 (1 to 271 residues) expressed in bacterial expression system assessed as enzyme activity at 10 uM by KINOMEScan assay relative to control. More on the design: scale not given: the % may be the effect or the level left. In outline:
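In vitro ATP-site competition binding assay across a panel of 456 kinases, with compound tested at 1 and 10 μM.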

Activity calls are given as the source filed them. No cut-off for these calls is given here.

Sequence of Quinone oxidoreductase (Homo sapiens) (Q08257 whole entry): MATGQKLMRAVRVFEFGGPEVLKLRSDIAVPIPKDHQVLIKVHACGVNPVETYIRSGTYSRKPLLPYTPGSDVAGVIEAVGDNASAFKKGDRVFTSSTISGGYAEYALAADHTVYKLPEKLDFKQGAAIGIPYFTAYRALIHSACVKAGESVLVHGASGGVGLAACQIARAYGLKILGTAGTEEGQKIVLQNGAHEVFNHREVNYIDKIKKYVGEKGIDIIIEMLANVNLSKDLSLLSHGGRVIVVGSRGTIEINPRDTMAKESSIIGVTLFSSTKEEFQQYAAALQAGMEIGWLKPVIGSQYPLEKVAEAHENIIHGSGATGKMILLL
Sequence of Glutamate--cysteine ligase regulatory subunit (Homo sapiens) (P48507 whole entry, the tested form may be a part): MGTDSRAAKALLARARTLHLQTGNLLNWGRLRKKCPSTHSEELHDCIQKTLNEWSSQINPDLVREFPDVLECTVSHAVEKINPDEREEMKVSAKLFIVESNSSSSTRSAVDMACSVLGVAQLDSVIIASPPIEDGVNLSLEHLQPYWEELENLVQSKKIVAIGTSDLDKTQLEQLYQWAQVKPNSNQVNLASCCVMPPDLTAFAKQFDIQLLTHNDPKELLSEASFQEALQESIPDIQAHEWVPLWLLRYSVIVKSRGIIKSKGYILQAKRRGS
Sequence of YTH domain-containing family protein 2 (Homo sapiens) (Q9Y5A9 whole entry, the tested form may be a part): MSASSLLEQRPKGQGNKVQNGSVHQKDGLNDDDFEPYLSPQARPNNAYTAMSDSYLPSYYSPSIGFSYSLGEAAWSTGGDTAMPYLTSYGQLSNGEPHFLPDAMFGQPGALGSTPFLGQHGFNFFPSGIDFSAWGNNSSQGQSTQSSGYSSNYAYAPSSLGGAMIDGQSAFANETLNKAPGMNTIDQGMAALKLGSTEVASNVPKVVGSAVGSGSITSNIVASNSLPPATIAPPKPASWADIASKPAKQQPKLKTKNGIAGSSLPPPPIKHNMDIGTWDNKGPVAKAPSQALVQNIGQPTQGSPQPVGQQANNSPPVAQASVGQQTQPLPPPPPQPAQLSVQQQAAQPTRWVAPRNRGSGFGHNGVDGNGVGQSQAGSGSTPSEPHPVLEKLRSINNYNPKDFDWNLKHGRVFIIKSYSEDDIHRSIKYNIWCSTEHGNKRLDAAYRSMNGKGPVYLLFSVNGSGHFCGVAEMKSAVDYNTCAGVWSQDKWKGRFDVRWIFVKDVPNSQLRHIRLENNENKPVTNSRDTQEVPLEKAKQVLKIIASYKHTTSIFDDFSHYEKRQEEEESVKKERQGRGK
Sequence of ATP-citrate synthase (Homo sapiens) (P53396 whole entry): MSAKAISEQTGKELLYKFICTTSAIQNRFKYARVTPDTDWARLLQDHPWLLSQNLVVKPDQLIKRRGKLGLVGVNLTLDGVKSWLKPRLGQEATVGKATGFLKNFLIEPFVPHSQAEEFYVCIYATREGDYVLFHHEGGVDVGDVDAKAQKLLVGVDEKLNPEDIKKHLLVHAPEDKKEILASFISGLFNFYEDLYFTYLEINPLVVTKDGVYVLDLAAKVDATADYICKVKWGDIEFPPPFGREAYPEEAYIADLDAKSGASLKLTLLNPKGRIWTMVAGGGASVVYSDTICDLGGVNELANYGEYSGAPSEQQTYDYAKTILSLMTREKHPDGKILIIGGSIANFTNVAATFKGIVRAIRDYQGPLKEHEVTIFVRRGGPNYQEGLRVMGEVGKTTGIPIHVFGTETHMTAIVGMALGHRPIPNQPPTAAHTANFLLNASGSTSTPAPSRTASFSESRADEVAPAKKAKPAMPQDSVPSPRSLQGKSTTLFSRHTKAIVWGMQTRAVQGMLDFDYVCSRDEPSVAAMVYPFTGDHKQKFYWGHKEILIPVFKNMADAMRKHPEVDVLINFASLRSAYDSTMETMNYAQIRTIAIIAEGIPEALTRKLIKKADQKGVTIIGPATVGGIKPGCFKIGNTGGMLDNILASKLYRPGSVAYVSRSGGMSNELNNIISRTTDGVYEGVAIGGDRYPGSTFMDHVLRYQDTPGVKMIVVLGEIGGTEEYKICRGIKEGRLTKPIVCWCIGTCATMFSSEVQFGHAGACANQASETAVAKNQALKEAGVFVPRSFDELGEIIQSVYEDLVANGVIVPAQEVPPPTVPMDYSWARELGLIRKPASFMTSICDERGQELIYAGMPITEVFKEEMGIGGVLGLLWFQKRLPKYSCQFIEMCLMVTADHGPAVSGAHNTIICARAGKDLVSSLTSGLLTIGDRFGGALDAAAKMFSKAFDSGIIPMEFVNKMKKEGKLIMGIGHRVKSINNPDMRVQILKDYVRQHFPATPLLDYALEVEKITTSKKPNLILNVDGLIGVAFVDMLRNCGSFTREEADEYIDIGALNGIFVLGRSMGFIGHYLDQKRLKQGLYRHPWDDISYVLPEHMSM
Sequence of ADP-ribosylation factor 5 (Homo sapiens) (P84085 whole entry): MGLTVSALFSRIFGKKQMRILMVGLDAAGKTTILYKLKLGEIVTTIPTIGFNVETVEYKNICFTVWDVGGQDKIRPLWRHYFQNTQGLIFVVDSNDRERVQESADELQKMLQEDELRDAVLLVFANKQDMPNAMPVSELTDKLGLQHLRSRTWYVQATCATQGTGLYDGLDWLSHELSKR
Sequence of 5'-nucleotidase domain-containing protein 1 (Homo sapiens) (Q5TFE4 whole entry, the tested form may be a part): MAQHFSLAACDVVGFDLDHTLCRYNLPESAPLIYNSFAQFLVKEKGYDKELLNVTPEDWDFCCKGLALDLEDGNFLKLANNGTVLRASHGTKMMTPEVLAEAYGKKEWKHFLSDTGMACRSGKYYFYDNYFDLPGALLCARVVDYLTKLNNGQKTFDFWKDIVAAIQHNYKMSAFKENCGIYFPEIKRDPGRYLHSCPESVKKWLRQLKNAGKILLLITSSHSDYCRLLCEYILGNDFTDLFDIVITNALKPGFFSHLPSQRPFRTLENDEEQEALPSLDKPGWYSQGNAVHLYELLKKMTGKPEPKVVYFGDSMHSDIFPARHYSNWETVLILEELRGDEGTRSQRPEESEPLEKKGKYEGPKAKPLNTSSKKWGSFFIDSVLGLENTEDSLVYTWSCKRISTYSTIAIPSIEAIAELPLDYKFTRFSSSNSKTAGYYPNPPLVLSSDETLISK
Sequence of MAP/microtubule affinity-regulating kinase 3 (Homo sapiens) (P27448 whole entry, looked up, the tested form may be a part): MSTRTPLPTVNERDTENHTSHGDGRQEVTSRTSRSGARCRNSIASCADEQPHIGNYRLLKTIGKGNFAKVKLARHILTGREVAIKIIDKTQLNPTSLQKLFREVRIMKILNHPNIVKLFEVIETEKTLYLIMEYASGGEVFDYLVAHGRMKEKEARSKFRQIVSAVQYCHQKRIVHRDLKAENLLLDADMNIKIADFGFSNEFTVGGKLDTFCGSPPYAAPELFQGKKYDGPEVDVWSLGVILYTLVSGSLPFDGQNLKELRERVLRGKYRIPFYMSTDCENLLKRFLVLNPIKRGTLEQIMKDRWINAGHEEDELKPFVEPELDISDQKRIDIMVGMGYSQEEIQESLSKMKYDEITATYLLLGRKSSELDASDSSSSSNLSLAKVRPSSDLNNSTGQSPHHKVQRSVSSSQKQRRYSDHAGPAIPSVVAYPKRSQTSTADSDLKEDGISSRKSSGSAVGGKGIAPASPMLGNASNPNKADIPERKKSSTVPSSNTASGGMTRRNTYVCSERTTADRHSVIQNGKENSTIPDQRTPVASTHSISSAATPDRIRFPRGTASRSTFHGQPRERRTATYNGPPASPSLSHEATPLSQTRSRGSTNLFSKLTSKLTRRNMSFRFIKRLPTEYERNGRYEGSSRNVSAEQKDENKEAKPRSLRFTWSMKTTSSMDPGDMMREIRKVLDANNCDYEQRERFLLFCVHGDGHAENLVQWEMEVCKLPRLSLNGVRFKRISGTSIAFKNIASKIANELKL
Sequence of DNA mismatch repair protein Msh2 (Homo sapiens) (P43246 whole entry): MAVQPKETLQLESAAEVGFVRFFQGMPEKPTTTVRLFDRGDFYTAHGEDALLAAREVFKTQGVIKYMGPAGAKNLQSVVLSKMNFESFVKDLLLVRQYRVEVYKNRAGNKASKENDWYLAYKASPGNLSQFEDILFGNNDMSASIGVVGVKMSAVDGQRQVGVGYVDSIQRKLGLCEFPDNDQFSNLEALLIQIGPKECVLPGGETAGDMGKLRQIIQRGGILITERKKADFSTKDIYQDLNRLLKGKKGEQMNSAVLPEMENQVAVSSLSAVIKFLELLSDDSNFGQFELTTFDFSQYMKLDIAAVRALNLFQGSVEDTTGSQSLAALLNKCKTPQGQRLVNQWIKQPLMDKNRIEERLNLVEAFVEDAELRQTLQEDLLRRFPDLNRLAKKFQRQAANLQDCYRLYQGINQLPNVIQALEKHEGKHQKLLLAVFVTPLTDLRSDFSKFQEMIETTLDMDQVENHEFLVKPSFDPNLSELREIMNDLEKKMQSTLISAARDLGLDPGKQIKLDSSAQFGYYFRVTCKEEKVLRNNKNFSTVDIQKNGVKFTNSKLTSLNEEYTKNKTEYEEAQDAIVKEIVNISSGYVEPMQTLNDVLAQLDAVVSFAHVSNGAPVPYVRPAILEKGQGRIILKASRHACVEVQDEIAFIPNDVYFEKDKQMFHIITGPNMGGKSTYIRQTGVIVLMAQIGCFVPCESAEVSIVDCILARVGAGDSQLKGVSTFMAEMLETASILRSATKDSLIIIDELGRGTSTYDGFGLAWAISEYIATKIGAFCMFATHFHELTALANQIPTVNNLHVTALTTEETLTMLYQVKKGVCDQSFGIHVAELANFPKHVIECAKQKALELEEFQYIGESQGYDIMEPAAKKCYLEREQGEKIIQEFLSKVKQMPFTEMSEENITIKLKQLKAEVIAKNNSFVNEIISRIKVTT
Sequence of Bridging integrator 3 (Homo sapiens) (Q9NQY0 whole entry, the tested form may be a part): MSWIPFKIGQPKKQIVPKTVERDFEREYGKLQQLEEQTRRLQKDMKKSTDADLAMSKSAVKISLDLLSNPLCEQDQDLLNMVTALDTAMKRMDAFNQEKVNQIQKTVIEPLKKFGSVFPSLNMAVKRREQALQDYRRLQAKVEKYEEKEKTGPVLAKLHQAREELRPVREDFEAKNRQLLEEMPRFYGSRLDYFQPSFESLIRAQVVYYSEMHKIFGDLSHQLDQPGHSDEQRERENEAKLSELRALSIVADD

For the molecule `C=CC(=O)Nc1ccccc1Nc1nc(Nc2ccc(N3CCN(CCOCCOCCOCCNC(=O)CCCC[C@@H]4SC[C@@H]5NC(=O)N[C@@H]54)CC3)cc2)ncc1Cl`, the outcome in assay [1], in assay [2], in [3], in [4], in assay [5] and in assay [6] was Active. The result in assay [7], in assay [8], in assay [9], in assay [10], in [11] and in [12] was Active. The result in [13], in assay [14], in assay [15], in [16], in assay [17] and in [18] was Active.

For `C=CC(=O)Nc1ccccc1Nc1nc(Nc2ccc(N3CCN(C)CC3)cc2)ncc1Cl`, the inhibition in assay [19] amounted to 8.6%.

With `COc1cc(O)c2c(c1)/C=C/C[C@H](O)[C@H](O)C(=O)/C=C\C[C@H](C)OC2=O`, the Activity in assay [20] turned out to be 0.95%.
